In ChEMBL document CHEMBL4342513, “Implementation of the CYP Index for the Design of Selective Tryptophan-2,3-dioxygenase Inhibitors” (ACS Med Chem Lett, 2020):
Values after ≈ are worked out from the molar mass of the structure shown.

How the values were obtained:
[1] = organism: Homo sapiens; assay: Selectivity index, ratio of EC50 for inhibition of IDO1 in human A172 cells in presence of IFNgamma to EC50 for inhibition of TDO in human SW48 cells; format: cell-based
[2] = Lipophilicity, log D of compound at pH 7.4; format: physicochemical; conditions: buffer
[3] = Clearance in human liver microsomes; format: ADME, Microsome
Summary of the method: (§1)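 Clearance was measured in liver microsome incubations from human, rat and mouse. It is expressed as scaled clearance in mL/min/kg.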

[4] = Clearance in rat liver microsomes; format: ADME, Microsome; summary of the method: as §1
[5] = Clearance in mouse liver microsomes; format: ADME, Microsome; summary of the method: as §1
[6] = molecular target: T1, Tryptophan 2,3-dioxygenase (Homo sapiens, UniProt P48775); assay: Inhibition of TDO (unknown origin)
[7] = molecular target: T1, Tryptophan 2,3-dioxygenase; assay: Inhibition of TDO in human SW48 cells after 24 hrs by NFK green reagent based assay; format: cell-based
[8] = molecular target: Cytochrome P450 3A4 (Homo sapiens, UniProt P08684); assay: Inhibition of CYP3A4 (unknown origin); format: ADME
[9] = organism: Homo sapiens; assay: Selectivity index, ratio of IC50 for inhibition of CYP3A4 (unknown origin) to EC50 for inhibition of EC50 for inhibition of TDO in human SW48 cells; format: cell-based
[10] = Apparent permeability across apical to basolateral side in MDCK cells; format: ADME, cell-based, Canis lupus familiaris; conditions: dog
[11] = Kinetic solubility of compound; format: physicochemical; conditions: read-out: Kinetic_solubility
[12] = Clearance in iv dosed mouse plasma; format: ADME, organism-based
Summary of the method: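 Compounds were given to mice as discrete (single-compound) intravenous doses. Plasma clearance (CLp) is expressed in mL/min/kg.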

[13] = Protein binding in mouse plasma assessed as unbound fraction; format: ADME, cell-free
[14] = Unbound clearance in mouse plasma; format: ADME, cell-free
[15] = Volume of distribution at steady state in mouse; format: ADME, organism-based; conditions: in vivo, read-out: Vdss
[16] = Half life in mouse; format: ADME, organism-based; conditions: in vivo
[17] = Oral bioavailability in mouse at 1 mg/kg dosed as cassette formulation; format: ADME, organism-based; conditions: in vivo
[18] = AUC (infinity) in mouse; format: ADME, organism-based; set-up: time infinity; conditions: in vivo
[19] = Oral bioavailability in mouse at 5 mg/kg; format: ADME, organism-based; conditions: in vivo
[20] = molecular target: Indoleamine 2,3-dioxygenase 1 (Homo sapiens, UniProt P14902); assay: Inhibition of IDO1 in human A172 cells after 24 hrs in presence of IFNgamma by NFK green reagent based assay; format: cell-based
[21] = molecular target: T1, Tryptophan 2,3-dioxygenase; assay: Inhibition of recombinant human TDO using L-tryptophan as substrate preincubated for 5 mins followed by substrate addition and measured after 15 mins by RapidFire-Mass spectrometry

Sequence of Cytochrome P450 3A4 (P08684 whole entry): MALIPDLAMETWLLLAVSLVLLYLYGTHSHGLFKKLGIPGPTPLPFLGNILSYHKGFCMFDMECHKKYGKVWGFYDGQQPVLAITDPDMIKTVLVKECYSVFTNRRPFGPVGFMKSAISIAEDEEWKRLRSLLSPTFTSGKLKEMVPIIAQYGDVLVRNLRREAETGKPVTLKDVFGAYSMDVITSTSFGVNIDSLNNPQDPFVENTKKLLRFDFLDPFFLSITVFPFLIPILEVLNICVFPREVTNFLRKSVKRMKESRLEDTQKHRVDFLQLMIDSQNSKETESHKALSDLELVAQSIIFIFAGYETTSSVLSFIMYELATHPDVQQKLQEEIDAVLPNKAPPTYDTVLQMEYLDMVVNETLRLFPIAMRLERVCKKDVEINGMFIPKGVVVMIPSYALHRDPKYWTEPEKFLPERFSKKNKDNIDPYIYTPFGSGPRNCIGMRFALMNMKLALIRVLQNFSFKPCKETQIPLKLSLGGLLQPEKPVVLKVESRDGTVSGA
T1 sequence (P48775 whole entry): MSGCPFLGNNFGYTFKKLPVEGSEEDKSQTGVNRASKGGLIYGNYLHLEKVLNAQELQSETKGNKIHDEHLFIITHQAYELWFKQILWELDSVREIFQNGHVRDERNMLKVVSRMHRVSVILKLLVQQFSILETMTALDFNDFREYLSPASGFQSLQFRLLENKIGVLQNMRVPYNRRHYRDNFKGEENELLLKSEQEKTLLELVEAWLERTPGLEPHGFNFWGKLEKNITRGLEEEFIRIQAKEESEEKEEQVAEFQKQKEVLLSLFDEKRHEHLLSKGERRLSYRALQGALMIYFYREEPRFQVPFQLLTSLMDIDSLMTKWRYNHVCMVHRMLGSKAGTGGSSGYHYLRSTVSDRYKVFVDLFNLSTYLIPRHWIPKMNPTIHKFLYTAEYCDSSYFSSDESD
Sequence of Indoleamine 2,3-dioxygenase 1 (P14902 whole entry): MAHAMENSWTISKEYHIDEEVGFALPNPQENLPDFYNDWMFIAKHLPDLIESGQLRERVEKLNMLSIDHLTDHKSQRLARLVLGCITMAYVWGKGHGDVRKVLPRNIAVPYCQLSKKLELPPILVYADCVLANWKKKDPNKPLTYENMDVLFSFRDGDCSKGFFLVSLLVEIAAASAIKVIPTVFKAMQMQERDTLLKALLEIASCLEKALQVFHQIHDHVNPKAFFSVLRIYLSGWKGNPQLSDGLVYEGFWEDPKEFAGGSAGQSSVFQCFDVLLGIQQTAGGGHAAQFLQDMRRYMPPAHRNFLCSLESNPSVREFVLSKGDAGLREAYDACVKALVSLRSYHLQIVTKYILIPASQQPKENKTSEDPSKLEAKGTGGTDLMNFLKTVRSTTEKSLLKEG

| Compound | Ratio EC50 [1] | CLhep predicted [3] | CLhep predicted [4] | CLhep predicted [5] | EC50 [7] | IC50 [8] | Ratio IC50/EC50 [9] | EC50 [20] | other results |
| --- | --- | --- | --- | --- | --- | --- | --- | --- | --- |
| c1ccc2c(c1)-c1cncn1[C@H]2C1CCCCC1 | 13 | 15 mL/min/kg | 45 mL/min/kg | 74 mL/min/kg | – | – | – | – | logD [2]: 3.7 |
| O=C1CC(c2c[nH]c3ccc(F)cc23)C(=O)N1 (stereo not given) [PF-06840003] | – | – | – | – | – | – | – | – | IC50 [6]: > 10000 nM |
| O[C@H](C[C@H]1c2c(F)cccc2-c2cncn21)[C@H]1CC[C@H](O)CC1 [NAVOXIMOD] | – | – | – | – | – | – | – | – | EC50 [6]: 2000 nM |
| O[C@@H]1c2ccnn2CC[C@H]1[C@H]1c2ccccc2-c2cncn21 | 35 | < 3.9 mL/min/kg | 37 mL/min/kg | 45 mL/min/kg | 130 nM | > 10000 nM | > 77 | – | Papp A→B [10]: 13 ×10⁻⁶ cm/s; solubility kinetic [11]: 149 µM (≈ 43.6 µg/mL); clearance [12]: 28 mL/min/kg; fraction unbound [13]: 0.09; CL free [14]: 310 mL/min/kg; Vd [15]: 1.1 L/kg; half-life [16]: 46.8 min; bioavailability [17]: 140%; AUC(0-inf) [18]: 0.81 µM·h; bioavailability [19]: 70% |
| O[C@@H](C[C@H]1c2ccccc2-c2cncn21)C1CCCCC1 | – | 18 mL/min/kg | 45 mL/min/kg | 80 mL/min/kg | – | – | – | – | logD [2]: 2.8 |
| Cn1ncc2c1CC[C@@H]([C@H]1c3ccccc3-c3cncn31)[C@@H]2O | 34 | < 3.9 mL/min/kg | 19 mL/min/kg | 46 mL/min/kg | 380 nM | 3300 nM | 9 | 13000 nM | – |
| O[C@@H]1c2ccncc2CC[C@H]1[C@H]1c2ccccc2-c2cncn21 | 17 | 11 mL/min/kg | 46 mL/min/kg | 67 mL/min/kg | – | < 100 nM | < 2 | 800 nM | – |
| OCCC1c2ccccc2-n2nncc21 (stereo not given) | – | – | – | – | – | – | – | – | IC50 [21]: > 25000 nM |
| CS(=O)(=O)c1ccc2c(c1)CC[C@@H]([C@H]1c3ccccc3-c3cncn31)[C@@H]2O | 20 | 6.9 mL/min/kg | 46 mL/min/kg | 81 mL/min/kg | 65 nM | 2800 nM | 43 | 1300 nM | – |
| CC(=O)N1CC[C@@H]([C@H]2c3ccccc3-c3cncn32)[C@H](O)C1 | > 8 | – | – | – | 3000 nM | – | – | > 25000 nM | logD [2]: 1.1 |
| N#Cc1ccc2c(c1)[C@@H](O)[C@H]([C@H]1c3ccccc3-c3cncn31)CC2 | 12 | 14 mL/min/kg | 44 mL/min/kg | 79 mL/min/kg | 60 nM | 3300 nM | 55 | 690 nM | Papp A→B [10]: 1.7 ×10⁻⁶ cm/s |
| CN1CC[C@@H]([C@H]2c3ccccc3-c3cncn32)[C@H](O)C1 | 14 | – | – | – | – | – | – | 20000 nM | logD [2]: 1.4 |
| CP(C)(=O)c1ccc2c(c1)[C@@H](O)[C@H]([C@H]1c3ccccc3-c3cncn31)CC2 | 77 | < 3.9 mL/min/kg | 19 mL/min/kg | 39 mL/min/kg | 130 nM | 1600 nM | 12 | 10000 nM | – |
| O[C@@H]1c2ccccc2CC[C@H]1[C@H]1c2ccccc2-c2cncn21 | – | 11 mL/min/kg | 47 mL/min/kg | 75 mL/min/kg | – | – | – | 240 nM | – |
| O[C@@H]1c2nncn2CC[C@H]1[C@H]1c2ccccc2-c2cncn21 | > 3 | < 3.9 mL/min/kg | 6.1 mL/min/kg | 14 mL/min/kg | 7400 nM | > 10000 nM | > 1 | > 25000 nM | – |
| NS(=O)(=O)NCCNc1nonc1C(=NO)Nc1ccc(F)c(Br)c1 [EPACADOSTAT] | – | – | – | – | – | – | – | – | IC50 [6]: > 10000 nM |
| C[C@H]([C@H](O)c1ccccc1)[C@H]1c2ccccc2-c2cncn21 | – | – | – | – | ≤ 32 nM | – | – | – | – |
